Screening results deposited in PubChem BioAssay by The Scripps Research Institute Molecular Screening Center.
Rows were chosen to be rich in hits. Some 2.5% of all compounds tested hit in one or more screens of this group.
TDP2 absorb = blocks human TDP2 phosphodiesterase activity | O95551 | recombinant TDP2, T5PNP hydrolysis, p-nitrophenol absorbance 415 nm | inhibition, % at 12.8 µM | actives 0.34% (n = 370,000) | AID 720702;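 active = inhibition above the mean of all tested compounds plus 3 SD, set per campaign, cut at about 25% in these data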
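Test system: human TDP2 enzyme; Input: 120 nM TDP2 per well; Buffer or medium: Mg2+-containing Tris-HCl buffer, pH 7.5; Reagent: 5 mM T5PNP; Dosing: 12.8 µM single point, 1% DMSO; Incubation: reaction 2 h, 37 °C; Detection: p-Nitrophenol epi absorbance; Read-out: % inhibition relative to enzyme-containing and enzyme-free wells; Replicates: single well per compound.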
Fh CTSL1 inh = cathepsin L1 inhibition, PFM18AAP counter-screen; recombinant F. hepatica cathepsin L1, Z-Leu-Arg-MCA fluorescence; inhibition, % at 5.96 µM; actives 0.49% (n = 300,000);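 active = inhibition above the mean of all tested compounds plus 3 SD, set per screening campaign, cut at about 17% in these data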
PAD4 FP inh = PAD4 (human) enzyme inhibition; Q9UM07; recombinant PAD4, RCA probe fluorescence polarization; inhibition, % at 6.36 µM; actives 0.41% (n = 330,000);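 active = percent inhibition above a cutoff equal to the mean of all tested compounds plus 3 SD, cut at about 15% in these data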
GSTO1 counter = blocks human GSTO1 in RBBP9 counter-screen; recombinant GSTO1, activity-based probe fluorescence polarization; inhibition, % at 5.96 µM; actives 1.1% (n = 300,000); AID 1974;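 active = inhibition above the campaign mean inhibition plus 3 SD, cut at about 35% in these data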
PRMT1 FP inh = inhibitors of human PRMT1. inhibition, % at 2.79 µM. actives 1.3% (n = 370,000). recombinant PRMT1, activity-based probe fluorescence polarization;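 active = inhibition above about 21% made by adding two undisclosed values, limit read from the data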
Target sequence (Q99873 whole entry, looked up): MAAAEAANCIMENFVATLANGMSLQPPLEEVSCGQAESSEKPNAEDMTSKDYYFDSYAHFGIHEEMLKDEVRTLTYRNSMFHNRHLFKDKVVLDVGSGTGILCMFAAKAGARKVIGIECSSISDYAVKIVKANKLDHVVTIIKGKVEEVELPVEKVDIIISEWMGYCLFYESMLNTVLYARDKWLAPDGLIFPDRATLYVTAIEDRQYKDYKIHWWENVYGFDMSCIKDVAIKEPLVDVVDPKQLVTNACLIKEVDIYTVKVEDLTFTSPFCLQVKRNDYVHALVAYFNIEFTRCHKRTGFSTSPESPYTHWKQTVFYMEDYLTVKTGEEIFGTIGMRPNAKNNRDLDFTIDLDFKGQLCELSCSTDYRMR
PAD4 confirm = PAD4 (human) inhibition, confirmed; inhibition, % at 6.36 µM; actives 28% (n = 1,200); shares compounds with PAD4 FP inh; recombinant PAD4, RCA probe fluorescence polarization;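 active = mean inhibition across replicates above the hit cutoff set by the earlier primary screen, cut at about 15% in these data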;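 note: inhibitors block active-site labeling by the probe so polarization falls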
Of the large screens only hits and unclear results are named; the others gave an inactive call (follow-up assays come after a bar, where shown).

COC(=O)CCCC1=CC2=C(c3ccccc3)C(=O)C(C)(OC(=O)C3CCCC3)C(=O)C2=CN1CCN1CCOCC1 (centres undefined)	none
COc1ccccc1N1CCN(C(=O)c2coc(=O)c(Br)c2)CC1	PAD4 FP inh 34 | PAD4 confirm inactive
CCC(C#Cc1ccccc1)N(C)C(N)=NC(=O)/C=C/c1ccccc1 (centres undefined)	none (no result: Fh CTSL1 inh, PAD4 FP inh, GSTO1 counter)
CC(C)(C)c1ccc(C(=O)NCCOc2ccccc2)cc1	PAD4 FP inh 18.3 | PAD4 confirm inactive
Cc1ccc(-n2sc3ccccc3c2=O)cc1	PAD4 FP inh 53, PRMT1 FP inh 76 | PAD4 confirm 30
CC1=NN(c2ccccc2)C(=O)C1N=Nc1cccc(O)c1 (centres undefined)	none
Cc1cc(C)cc(NC(=S)/C(=C(\[O-])c2ccc(Cl)s2)[n+]2cccc(C)c2)c1	PAD4 FP inh 90.0 | PAD4 confirm inactive
O=C(NC1CCCCN(Cc2ccc(OC(F)(F)F)cc2)C1=O)c1ccc(F)c(F)c1 (centres undefined)	none (no result: Fh CTSL1 inh, PAD4 FP inh, GSTO1 counter)
CCOC(=O)[C@@]12CN(C(=O)OC(C)(C)C)CC=C1N(Cc1ccc(OC)cc1)C(=O)[C@H]2CC(=O)NCCCCc1ccccc1	none (no result: Fh CTSL1 inh, PAD4 FP inh, GSTO1 counter)
Cc1cc(O)ccc1N=Cc1c(C(F)(F)F)[nH][nH]c1=O	PAD4 FP inh 97.6, GSTO1 counter 94.1, PRMT1 FP inh 25.4 | PAD4 confirm inactive
Cc1sc2ncnc(Sc3nnnn3-c3ccccc3)c2c1C	PAD4 FP inh 28 | PAD4 confirm 17
Cc1ccc(COC(=O)c2nn(C)c(=O)c3ccccc23)cc1	PAD4 FP inh 25.3 | PAD4 confirm inactive
O=C(O)c1ccc(N2C(=O)CC(SC(=Nc3ccccc3)Nc3ccccc3)C2=O)cc1 (centres undefined)	none
CC1(C)Cc2c(c(-c3ccco3)[nH]c(=O)c2C#N)CS1	PAD4 FP inh 26, PRMT1 FP inh 74 | PAD4 confirm inactive
CS(=O)(=O)c1ccc(N)c(SSc2cc(S(C)(=O)=O)ccc2N)c1	PAD4 FP inh 45.4, PRMT1 FP inh 87.0 | PAD4 confirm 52.1
Cc1ccc(C2CC(=O)Oc3cc(O)ccc32)cc1 (centres undefined)	PAD4 FP inh 59.8 | PAD4 confirm 63.1
COC(=O)C(F)(Sc1c(C)n(C)n(-c2ccccc2)c1=O)C(F)(F)F (centres undefined)	PAD4 FP inh 48 | PAD4 confirm 34
Cc1ccc(-c2cc(C(=O)N3CC(C)OC(C)C3)c3ccccc3n2)o1 (centres undefined)	none
N#C/C(=C\c1cccnc1)C(=O)Nc1ccc(O)cc1F	PAD4 FP inh 17.9 | PAD4 confirm inactive
O=C(NCCC1=CCCCC1)C1CCN(S(=O)(=O)c2ccccc2[N+](=O)[O-])CC1	none (no result: Fh CTSL1 inh, PAD4 FP inh, GSTO1 counter)
O=C(NCC1COc2ccccc2O1)c1ccc(NC(=O)c2cccc(F)c2F)cc1 (centres undefined)	none (no result: Fh CTSL1 inh, PAD4 FP inh, GSTO1 counter)
COc1ccc(C2CC(c3cccs3)=Nc3ccccc3S2)cc1 (centres undefined)	PAD4 FP inh 21.3, PRMT1 FP inh 83.3 | PAD4 confirm inactive
Cc1cc(Nc2cc(C(=O)O)ccc2C)n2ncnc2n1	none
CC(C)CN1CN2Cc3cc(F)ccc3C2CS1(=O)=O (centres undefined)	none (no result: Fh CTSL1 inh, PAD4 FP inh, GSTO1 counter)
O=C(NCCN1CCC(Cc2ccccc2)CC1)C1CCCN(S(=O)(=O)c2ccc(Cl)s2)C1 (centres undefined)	none (no result: Fh CTSL1 inh, PAD4 FP inh, GSTO1 counter)
CCOc1ccc(N)c(SSc2cc(OCC)ccc2N)c1	PAD4 FP inh 26.0, PRMT1 FP inh 86.0 | PAD4 confirm 31.3
CCNC(=S)NNC(=O)c1csc(C)c1	PAD4 FP inh 93 | PAD4 confirm inactive
CCCC(=O)N(Cc1cc(=O)[nH]c2ccccc12)c1ccc(C)cc1C	none (no result: Fh CTSL1 inh, PAD4 FP inh, GSTO1 counter)
COc1ccc2c(C)cc3n[nH]c(=S)n3c2c1	PAD4 FP inh 22 | PAD4 confirm 16
O=C1C(Br)=Cc2cccc3cccc1c23	PAD4 FP inh 91.4 | PAD4 confirm 62.0
Cc1ccc(Cn2c(=O)sc3ccccc3c2=O)cc1	none
CCn1c(SC(C)C(=O)O)nc2sc3c(c2c1=O)CCC3 (centres undefined)	PAD4 FP inh 15.8 | PAD4 confirm inactive
Cc1ccc(N2C(=O)c3cccc4c(C(=O)O)ccc(c34)C2=O)cc1	none
Cc1ccc(S(=O)(=O)NC(Cc2ccccc2)C(=O)NN)cc1 (centres undefined)	none
Cc1ccc(-c2nn(-c3ccccc3)cc2C=O)o1	PAD4 FP inh 16.6 | PAD4 confirm inactive
O=S(=O)(CCSc1nc2ccccc2s1)c1nc2ccccc2s1	PAD4 FP inh 50 | PAD4 confirm 41
CC(C)CN1C(=O)C[C@@]2(C(=O)N(C)c3ccc(NC(=O)c4cc(F)ccc4F)cc32)C1c1ccccc1 (some centres undefined)	none (no result: Fh CTSL1 inh, PAD4 FP inh, GSTO1 counter)
COc1ccc(NC(=O)NC(C(F)(F)F)C(F)(F)F)cc1	PAD4 FP inh 15 | PAD4 confirm inactive
COCCOC(=O)c1c(C)n(C)c2ccc(OC(=O)c3c(OC)cccc3OC)cc12	PAD4 FP inh 29.2, PRMT1 FP inh 46.0 | PAD4 confirm 22.6
